Results pooled from the literature.
Compare with care: the assays were run in different laboratories.
Medium: plasma

OC[C@H]1O[C@@H](c2cc(Cc3ccc(C4CC4)cc3)c(Cl)c3c2CCO3)[C@H](O)[C@@H](O)[C@@H]1O  AUC(0-t) (human; oral; 0.3 mg; single dose, fed): 24.6 ng·h/mL
CC(=O)N(C)[C@H]1CCN(C(=O)c2cnc3c(c2)C[C@](C)(c2ccc(F)cc2)N3)C1  AUC(0-t) (male human; oral; 30 mg; multiple doses, once daily): 3.42 µM·h
C[C@@H](Oc1ccc(S(C)(=O)=O)cc1C(=O)N1C[C@@H]2C[C@]2(c2cc(C(F)(F)F)on2)C1)C(F)(F)F  AUC(0-t) (human; oral; 10 mg; single dose, fed): 1.81 µM·h
CC(=O)O[C@H]1C(=O)[C@@]2(C)[C@H]([C@H](OC(=O)c3ccccc3)[C@]3(O)C[C@H](OC(=O)[C@H](O)[C@@H](NC(=O)c4ccccc4)c4ccccc4)C(C)=C1C3(C)C)[C@]1(OC(C)=O)CO[C@@H]1C[C@@H]2O  AUC(0-t) (human; intravenous; 60 mg/m²): 2.1 µM·h
CC(C)n1c(C2CCNCC2)nc2c([N+](=O)[O-])c(Br)c(Br)cc21  AUC(0-t) (human; oral; 50 mg; patients): 451 ng·h/mL
Cc1cc(-c2nccc3c2ccn3CC(=O)Nc2ccc(-c3cnccn3)cn2)ccn1  AUC(0-t) (human; oral; 7 mg; single dose): 0.498 µM·h
COc1ccc2c(c1)CN(C(=O)CCN1CCC(Cc3ccccc3)CC1)CC[S@@+]2[O-]  AUC(0-t) (male human; intravenous; 0.4 mg/kg; healthy volunteers): 2410 ng·h/mL
C=CC(=O)NC1CCN(c2ncc3ncnc(Nc4ccc(Oc5ccc6c(c5)ncn6C)c(C)c4)c3n2)CC1  AUC(0-t) (male human; intravenous; 100 µg; healthy volunteers): 0.00262 µM·h
COc1ccc(-c2c(Nc3ccccn3)[nH]c3c(C4=CCCCC4)c(-c4ccccc4)nn3c2=O)cc1  AUC(0-t) (human; oral; 50 mg once daily; multiple doses, steady state, patients): 33400 ng·h/mL
